Reference: ChEMBL document CHEMBL3526066, “In vitro metabolism of 17-(dimethylaminoethylamino)-17-demethoxygeldanamycin in human liver microsomes” (Drug Metab Dispos, 2011)
One block for each compound: values may come before it.

Tests used:
[1] = target: Cytochrome P450 2D6 (Homo sapiens, UniProt P10635); test: Drug level assessed as human recombinant CYP2D6-mediated oxidative metabolism treated with 1 uM 17-DMAG relative to CYP3A4; format: ADME; conditions: recombinant enzyme
Procedure, shortened: (§1)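 Recombinant human P450 (E. coli-expressed, coexpressed with cytochrome b5), 20 pmol per 200 µl incubation with 0.2 mg reduced β-NADPH and 3.3 mM MgCl2 in 0.1 M phosphate buffer pH 7.4. Preincubated at 37°C in a shaking water bath, then 1 µM 17-DMAG added. E. coli control microsomes lacking P450 cDNA served as negative control. Metabolite (M1–M4, M6) formation rates were read by LC-MS/MS MRM and expressed as percent of the CYP3A4 rate.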

[2] = tested on: Liver microsome; test: Retention time in human liver microsomes treated with 10 uM […] after 2 hrs by liquid chromatography-tandem mass spectrometry; format: ADME
Procedure, shortened: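 17-DMAG (10 µM initial) was incubated with HLMs (1 mg/ml) in 0.1 M phosphate buffer with 3.3 mM MgCl2 and 1 mM β-NADPH at 37°C for 2 h alongside negative controls, then quenched with ice-cold acetonitrile. Samples were run on a C18 column with a 0.1% formic acid/ammonium formate–acetonitrile gradient (10–90% B in 10 min) using MS full scan, MRM, EPI and MS3 scans.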

[3] = target: T1, Cytochrome P450 2C8 (Homo sapiens, UniProt P10632); test: Drug level assessed as human recombinant CYP2C8-mediated oxidative metabolism treated with 1 uM 17-DMAG relative to CYP3A4; format: ADME; conditions: recombinant enzyme; procedure, shortened: as §1
T1 sequence (P10632 whole entry): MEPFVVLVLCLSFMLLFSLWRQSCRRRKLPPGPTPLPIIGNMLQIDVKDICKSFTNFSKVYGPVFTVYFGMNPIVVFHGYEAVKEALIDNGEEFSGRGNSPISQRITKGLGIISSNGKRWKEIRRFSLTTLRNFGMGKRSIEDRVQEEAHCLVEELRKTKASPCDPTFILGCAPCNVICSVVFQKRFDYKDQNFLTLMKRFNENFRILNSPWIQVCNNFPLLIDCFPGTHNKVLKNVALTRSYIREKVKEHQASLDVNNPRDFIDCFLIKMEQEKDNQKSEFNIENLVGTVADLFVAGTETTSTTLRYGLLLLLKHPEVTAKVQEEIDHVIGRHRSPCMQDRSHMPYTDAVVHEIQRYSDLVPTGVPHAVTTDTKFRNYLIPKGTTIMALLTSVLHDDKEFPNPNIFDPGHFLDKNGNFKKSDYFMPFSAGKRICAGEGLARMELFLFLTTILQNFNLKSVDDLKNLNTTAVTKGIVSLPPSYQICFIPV

[4] = target: Cytochrome P450 2C19 (Homo sapiens, UniProt P33261); test: Drug level assessed as human recombinant CYP2C19-mediated oxidative metabolism treated with 1 uM 17-DMAG relative to CYP3A4; format: ADME; conditions: recombinant enzyme; procedure, shortened: as §1
Sequence of Cytochrome P450 2C19 (P33261 whole entry): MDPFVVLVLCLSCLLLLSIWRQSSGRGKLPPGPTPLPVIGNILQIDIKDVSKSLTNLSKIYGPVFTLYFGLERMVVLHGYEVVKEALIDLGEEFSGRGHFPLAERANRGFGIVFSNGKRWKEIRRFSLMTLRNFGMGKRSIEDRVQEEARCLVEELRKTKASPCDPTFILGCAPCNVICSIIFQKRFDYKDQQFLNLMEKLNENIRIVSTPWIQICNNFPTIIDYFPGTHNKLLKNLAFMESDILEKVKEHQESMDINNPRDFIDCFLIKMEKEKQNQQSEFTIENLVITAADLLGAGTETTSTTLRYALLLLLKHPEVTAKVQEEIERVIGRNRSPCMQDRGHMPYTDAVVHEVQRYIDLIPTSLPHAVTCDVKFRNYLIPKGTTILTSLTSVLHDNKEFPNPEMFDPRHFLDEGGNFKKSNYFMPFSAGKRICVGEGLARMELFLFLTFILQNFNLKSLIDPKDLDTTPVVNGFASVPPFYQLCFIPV

[5] = target: T2, Cytochrome P450 2A6 (Homo sapiens, UniProt P11509); test: Drug level assessed as human recombinant CYP2A6-mediated oxidative metabolism treated with 1 uM 17-DMAG relative to CYP3A4; format: ADME; conditions: recombinant enzyme; procedure, shortened: as §1
T2 sequence (P11509 whole entry): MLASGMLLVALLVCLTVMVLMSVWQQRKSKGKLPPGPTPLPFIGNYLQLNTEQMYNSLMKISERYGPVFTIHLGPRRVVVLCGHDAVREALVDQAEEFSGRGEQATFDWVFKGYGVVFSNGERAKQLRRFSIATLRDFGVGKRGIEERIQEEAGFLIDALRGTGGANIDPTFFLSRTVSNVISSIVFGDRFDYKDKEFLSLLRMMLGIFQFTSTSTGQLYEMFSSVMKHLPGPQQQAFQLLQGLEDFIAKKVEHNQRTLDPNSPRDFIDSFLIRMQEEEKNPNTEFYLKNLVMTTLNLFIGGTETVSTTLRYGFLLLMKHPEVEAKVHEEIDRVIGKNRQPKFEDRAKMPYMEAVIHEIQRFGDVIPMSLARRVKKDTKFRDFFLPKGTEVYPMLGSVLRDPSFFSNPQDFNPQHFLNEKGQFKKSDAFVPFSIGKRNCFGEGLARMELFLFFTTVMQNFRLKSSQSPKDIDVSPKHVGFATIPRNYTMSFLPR

[6] = tested on: Liver microsome; test: Drug level in human liver microsomes treated with 1 uM 17-DMAG by liquid chromatography-tandem mass spectrometry in presence of 1 uM quercetin CYP2C8 inhibitor; format: ADME
Procedure, shortened: (§2)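 Pooled HLMs in 0.1 M phosphate buffer pH 7.4 with 1 mM β-NADPH, 3.3 mM MgCl2 and the selective inhibitor were preincubated 3 min at 37°C in a shaking water bath. 17-DMAG (1 µM final) was then added and incubated 20 min at 37°C, with parallel no-inhibitor controls. M1, M2, M3, M4 and M6 were quantified by LC-MS/MS MRM. Inhibition was taken as the ratio of metabolite formed with versus without inhibitor.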

[7] = tested on: Liver microsome; test: Drug level in human liver microsomes treated with 1 uM 17-DMAG by liquid chromatography-tandem mass spectrometry in presence of 10 uM alpha-naphthoflavone CYP1A2 inhibitor; format: ADME; procedure, shortened: as §2
[8] = target: T3, Cytochrome P450 1A2 (Homo sapiens, UniProt P05177); test: Drug level assessed as human recombinant CYP1A2-mediated oxidative metabolism treated with 1 uM 17-DMAG relative to CYP3A4; format: ADME; conditions: recombinant enzyme; procedure, shortened: as §1
T3 sequence (P05177 whole entry): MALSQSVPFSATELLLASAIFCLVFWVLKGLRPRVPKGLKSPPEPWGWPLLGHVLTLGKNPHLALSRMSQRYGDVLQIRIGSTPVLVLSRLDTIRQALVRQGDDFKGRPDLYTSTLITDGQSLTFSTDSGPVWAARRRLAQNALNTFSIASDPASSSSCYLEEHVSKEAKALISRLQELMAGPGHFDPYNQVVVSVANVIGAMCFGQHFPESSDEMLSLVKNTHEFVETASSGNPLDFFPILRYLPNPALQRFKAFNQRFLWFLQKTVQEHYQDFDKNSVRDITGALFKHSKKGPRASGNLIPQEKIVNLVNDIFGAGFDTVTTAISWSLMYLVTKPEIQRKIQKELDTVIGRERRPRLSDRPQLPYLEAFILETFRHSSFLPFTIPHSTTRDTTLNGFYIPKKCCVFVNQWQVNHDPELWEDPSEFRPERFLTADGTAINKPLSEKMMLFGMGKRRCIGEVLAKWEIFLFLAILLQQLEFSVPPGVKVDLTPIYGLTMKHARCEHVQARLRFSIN

[9] = tested on: Liver microsome; test: Drug level in human liver microsomes treated with 1 uM 17-DMAG by liquid chromatography-tandem mass spectrometry in presence of 1 uM tranylcypromine CYP2A6 inhibitor; format: ADME; procedure, shortened: as §2
[10] = tested on: Liver microsome; test: Drug level in human liver microsomes treated with 1 uM 17-DMAG by liquid chromatography-tandem mass spectrometry in presence of 1 uM quinidine CYP2D6 inhibitor; format: ADME; procedure, shortened: as §2
[11] = target: Cytochrome P450 3A4 (Homo sapiens, UniProt P08684); test: Drug level assessed as human recombinant CYP3A4-mediated oxidative metabolism treated with 1 uM 17-DMAG after 30 mins by liquid chromatography-tandem mass spectrometry; format: ADME; conditions: recombinant enzyme, 0.5 h; procedure, shortened: as §1
Sequence of Cytochrome P450 3A4 (P08684 whole entry): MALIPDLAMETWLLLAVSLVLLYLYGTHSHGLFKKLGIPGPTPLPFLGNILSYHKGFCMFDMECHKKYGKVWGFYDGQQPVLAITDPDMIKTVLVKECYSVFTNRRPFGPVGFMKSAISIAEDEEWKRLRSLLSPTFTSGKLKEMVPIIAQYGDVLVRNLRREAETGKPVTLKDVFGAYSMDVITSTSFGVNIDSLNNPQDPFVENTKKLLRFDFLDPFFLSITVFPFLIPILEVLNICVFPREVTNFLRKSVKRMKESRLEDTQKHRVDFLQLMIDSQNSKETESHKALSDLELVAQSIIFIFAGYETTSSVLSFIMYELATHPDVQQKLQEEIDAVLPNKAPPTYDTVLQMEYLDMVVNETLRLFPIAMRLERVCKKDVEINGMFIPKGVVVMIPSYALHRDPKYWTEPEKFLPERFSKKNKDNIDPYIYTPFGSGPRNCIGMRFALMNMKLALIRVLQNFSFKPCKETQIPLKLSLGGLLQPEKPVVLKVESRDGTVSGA

[12] = tested on: Liver microsome; test: Drug level in human liver microsomes treated with 1 uM 17-DMAG by liquid chromatography-tandem mass spectrometry in presence of 10 uM ticlopidine CYP2B6 inhibitor; format: ADME; procedure, shortened: as §2
[13] = tested on: Liver microsome; test: Drug level in human liver microsomes treated with 1 uM 17-DMAGby liquid chromatography-tandem mass spectrometry in presence of 1 uM sulfaphenazole CYP2C9 inhibitor; format: ADME; procedure, shortened: as §2
[14] = tested on: Liver microsome; test: Drug level in human liver microsomes treated with 1 uM 17-DMAG by liquid chromatography-tandem mass spectrometry in presence of 10 uM diethyldithiocarbamate CYP2E1 inhibitor; format: ADME; procedure, shortened: as §2
[15] = Drug metabolism in human liver microsomes assessed as stability after 2 hrs relative to control by liquid chromatography-tandem mass spectrometry; format: ADME; conditions: read-out: Stability
Procedure, shortened: (§3)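 Pooled human liver microsomes (1 mg/ml) were incubated at 37°C with substrate (5 µM final), 1 mM β-NADPH and 3.3 mM MgCl2 in 0.1 M phosphate buffer, with or without 5 mM reduced GSH. Aliquots were taken from 1 to 120 min and quenched in ice-cold acetonitrile containing internal standard. LC-MS/MS peak-area ratios to internal standard were normalised to the 1-min sample.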

[16] = tested on: Liver microsome; test: Drug metabolism in human liver microsomes assessed as (4E,6Z,8S,9S,10E,12S,13R,14S,16R)-19-(2-(dimethylamino)ethylamino)-13-hydroxy-10-(hydroxymethyl)-8,14-dimethoxy-4,12,16-trimethyl-3,20,22-trioxo-2-azabicyclo[16.3.1]docosa-1(21),4,6,10,18-pentaen-9-yl carbamate formation at 37 degC in presence of reduced GSH by liquid chromatography-tandem mass spectrometry; format: ADME; conditions: read-out: Km(app)
[17] = Total clearance in human; format: ADME, organism-based; conditions: in vivo
[18] = Terminal half life in human; format: ADME, organism-based; conditions: in vivo, read-out: beta t1/2 (converted)
[19] = target: Cytochrome P450 2E1 (Homo sapiens, UniProt P05181); test: Drug metabolism assessed as human recombinant CYP2E1-mediated oxidative metabolism at 1 uM by liquid chromatography-tandem mass spectrometry; format: ADME; conditions: recombinant enzyme
Sequence of Cytochrome P450 2E1 (P05181 whole entry): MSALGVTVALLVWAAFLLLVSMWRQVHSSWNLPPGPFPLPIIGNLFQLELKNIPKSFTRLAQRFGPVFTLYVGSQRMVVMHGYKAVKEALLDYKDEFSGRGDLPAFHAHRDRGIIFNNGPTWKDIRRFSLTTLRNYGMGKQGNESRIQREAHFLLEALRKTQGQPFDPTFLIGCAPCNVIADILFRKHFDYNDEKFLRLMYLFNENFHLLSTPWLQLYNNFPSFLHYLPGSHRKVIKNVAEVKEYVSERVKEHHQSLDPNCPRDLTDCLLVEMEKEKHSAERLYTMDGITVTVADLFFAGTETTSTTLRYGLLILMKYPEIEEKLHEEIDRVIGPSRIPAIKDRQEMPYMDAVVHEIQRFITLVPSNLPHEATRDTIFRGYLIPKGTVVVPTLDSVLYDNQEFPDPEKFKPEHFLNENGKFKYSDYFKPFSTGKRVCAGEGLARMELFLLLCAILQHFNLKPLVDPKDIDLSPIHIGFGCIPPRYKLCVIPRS

[20] = target: Cytochrome P450 2C9 (Homo sapiens, UniProt P11712); test: Drug metabolism assessed as human recombinant CYP2C9-mediated oxidative metabolism at 1 uM by liquid chromatography-tandem mass spectrometry; format: ADME; conditions: recombinant enzyme
Sequence of Cytochrome P450 2C9 (P11712 whole entry): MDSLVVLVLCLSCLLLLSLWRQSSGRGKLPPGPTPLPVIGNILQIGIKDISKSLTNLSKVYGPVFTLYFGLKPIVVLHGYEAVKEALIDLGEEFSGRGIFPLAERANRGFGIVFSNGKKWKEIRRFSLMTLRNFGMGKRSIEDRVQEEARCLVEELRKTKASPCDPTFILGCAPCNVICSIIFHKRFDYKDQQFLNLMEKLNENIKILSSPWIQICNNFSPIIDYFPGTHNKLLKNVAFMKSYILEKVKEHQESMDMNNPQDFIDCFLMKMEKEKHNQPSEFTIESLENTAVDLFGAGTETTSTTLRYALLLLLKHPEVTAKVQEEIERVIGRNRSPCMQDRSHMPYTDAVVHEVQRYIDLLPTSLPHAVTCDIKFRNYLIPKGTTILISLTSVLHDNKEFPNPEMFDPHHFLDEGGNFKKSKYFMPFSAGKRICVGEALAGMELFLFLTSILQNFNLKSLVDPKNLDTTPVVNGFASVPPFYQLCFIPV

[21] = tested on: Liver microsome; test: Drug metabolism in human liver microsomes assessed as (4E,6Z,8S,9S,10E,12S,13R,14S,16R)-19-(2-(dimethylamino)ethylamino)-8,13-dihydroxy-14-methoxy-4,10,12,16-tetramethyl-3,20,22-trioxo-2-azabicyclo[16.3.1]docosa-1(21),4,6,10,18-pentaen-9-yl carbamate formation at 1 uM 17-DMAG by liquid chromatography-tandem mass spectrometry in presence of 1 uM ketoconazole CYP3A inhibitor; format: ADME
[22] = tested on: Liver microsome; test: Metabolic stability in human liver microsomes at 5 uM by liquid chromatography-tandem mass spectrometry; format: ADME; procedure, shortened: as §3
[23] = target: T4, Cytochrome P450 2B6 (Homo sapiens, UniProt P20813); test: Drug metabolism assessed as human recombinant CYP2B6-mediated oxidative metabolism at 1 uM by liquid chromatography-tandem mass spectrometry; format: ADME; conditions: recombinant enzyme
T4 sequence (P20813 whole entry): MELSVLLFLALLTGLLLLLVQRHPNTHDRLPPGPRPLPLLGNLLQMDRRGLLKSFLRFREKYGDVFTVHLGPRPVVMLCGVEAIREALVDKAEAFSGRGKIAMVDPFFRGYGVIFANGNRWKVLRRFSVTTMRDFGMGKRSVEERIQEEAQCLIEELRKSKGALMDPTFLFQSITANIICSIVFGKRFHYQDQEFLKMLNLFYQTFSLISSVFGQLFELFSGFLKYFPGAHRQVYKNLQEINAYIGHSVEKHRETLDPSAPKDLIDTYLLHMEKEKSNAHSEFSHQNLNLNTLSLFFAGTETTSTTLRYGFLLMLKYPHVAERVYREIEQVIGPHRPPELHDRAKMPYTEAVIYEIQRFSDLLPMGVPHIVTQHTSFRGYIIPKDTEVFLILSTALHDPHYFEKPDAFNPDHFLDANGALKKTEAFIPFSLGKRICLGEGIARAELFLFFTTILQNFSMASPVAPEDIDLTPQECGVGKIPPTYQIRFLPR

[24] = tested on: Liver microsome; test: Drug metabolism in human liver microsomes assessed as (4E,6Z,8S,9S,10E,12S,13R,14S,16R)-19-(2-(dimethylamino)ethylamino)-13,14-dihydroxy-8-methoxy-4,10,12,16-tetramethyl-3,20,22-trioxo-2-azabicyclo[16.3.1]docosa-1(21),4,6,10,18-pentaen-9-yl carbamate formation at 37 degC in presence of reduced GSH by liquid chromatography-tandem mass spectrometry; format: ADME; conditions: read-out: Km(app)
[25] = target: Cytochrome P450 3A5 (Homo sapiens, UniProt P20815); test: Drug metabolism assessed as human recombinant CYP3A5-mediated (4E,6Z,8S,9S,10E,12S,13R,14S,16R)-19-(2-(dimethylamino)ethylamino)-13-hydroxy-8,14-dimethoxy-4,10,12,16-tetramethyl-3,20,22-trioxo-2-azabicyclo[16.3.1]docosa-1(21),4,6,10,18-pentaen-9-yl carbamate formation at 1 uM relative to CYP3A4; format: ADME; conditions: recombinant enzyme
Sequence of Cytochrome P450 3A5 (P20815 whole entry): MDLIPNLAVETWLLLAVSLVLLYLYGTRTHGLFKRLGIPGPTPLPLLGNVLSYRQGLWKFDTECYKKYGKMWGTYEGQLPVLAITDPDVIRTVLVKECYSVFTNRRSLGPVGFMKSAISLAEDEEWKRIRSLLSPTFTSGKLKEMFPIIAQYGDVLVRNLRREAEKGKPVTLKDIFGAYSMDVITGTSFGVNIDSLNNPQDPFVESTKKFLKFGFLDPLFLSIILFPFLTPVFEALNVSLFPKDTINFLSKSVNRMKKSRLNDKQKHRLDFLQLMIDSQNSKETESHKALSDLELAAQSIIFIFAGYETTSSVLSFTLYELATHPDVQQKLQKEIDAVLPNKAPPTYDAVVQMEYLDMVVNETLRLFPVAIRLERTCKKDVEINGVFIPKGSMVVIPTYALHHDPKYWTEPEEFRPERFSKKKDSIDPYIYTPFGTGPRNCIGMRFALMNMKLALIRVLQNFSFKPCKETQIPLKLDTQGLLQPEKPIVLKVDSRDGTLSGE

Sequence of Cytochrome P450 2D6 (P10635 whole entry): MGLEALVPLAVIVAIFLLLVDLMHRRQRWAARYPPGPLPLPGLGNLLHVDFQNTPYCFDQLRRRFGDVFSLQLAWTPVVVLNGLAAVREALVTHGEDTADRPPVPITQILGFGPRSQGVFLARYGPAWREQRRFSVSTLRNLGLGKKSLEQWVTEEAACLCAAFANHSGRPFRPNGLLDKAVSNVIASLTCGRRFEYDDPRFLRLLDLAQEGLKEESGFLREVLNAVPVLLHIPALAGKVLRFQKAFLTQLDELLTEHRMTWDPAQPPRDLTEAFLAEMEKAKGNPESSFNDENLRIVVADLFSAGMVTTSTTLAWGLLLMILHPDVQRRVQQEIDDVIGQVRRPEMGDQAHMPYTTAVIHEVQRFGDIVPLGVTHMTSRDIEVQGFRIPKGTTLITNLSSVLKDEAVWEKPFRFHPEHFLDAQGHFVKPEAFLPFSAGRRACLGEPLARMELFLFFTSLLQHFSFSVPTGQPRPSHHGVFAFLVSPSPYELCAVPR

Drug metabolism [1]: metabolite_detected | Retention_time [2]: 6.8 min | Drug metabolism [3]: metabolite_detected | Drug metabolism [4]: metabolite_detected | Drug metabolism [5]: metabolite_detected | Drug metabolism [6]: metabolite_detected | Drug metabolism [7]: metabolite_detected | Drug metabolism [8]: metabolite_detected | Drug metabolism [9]: metabolite_detected | Drug metabolism [10]: metabolite_detected | Drug metabolism [11]: metabolite_detected | Drug metabolism [12]: metabolite_detected | Drug metabolism [13]: metabolite_detected | Drug metabolism [14]: metabolite_detected
Compound: CO[C@H]1/C=C\C=C(/C)C(=O)NC2=CC(=O)C(NC(O)CN(C)C)=C(C[C@@H](CO)C[C@H](OC)[C@H](O)[C@@H](CO)/C=C(\C)[C@@H]1OC(N)=O)C2=O (stereo not given in full)

Compound: CO[C@H]1/C=C\C=C(/C)C(=O)NC2=CC(=O)C(NCCN(C)C)=C(C[C@@H](C)C[C@H](OC)[C@H](O)[C@@H](C)/C=C(\C)[C@@H]1OC(N)=O)C2=O (stereo in doubt) [ALVESPIMYCIN]
remaining at 2 h [15]: 24% | Km [16]: 6.61 µM | clearance [17]: 123 mL/min | half-life [18]: 16 h | Drug metabolism [19]: metabolite_not_detected | Drug metabolism [20]: metabolite_not_detected | Drug metabolism [21]: metabolite_not_detected | Stability [22]: Stable | Drug metabolism [23]: metabolite_not_detected | Km [24]: 7.83 µM | Drug metabolism [25]: metabolite_not_detected
